# Laboratory results published in ChEMBL document CHEMBL3751847, “Novel naphtho[2,1-d]oxazole-4,5-diones as NQO1 substrates with improved aqueous solubility: Design, synthesis, and in vivo antitumor evaluation” (Bioorg Med Chem, 2016).
# Calls of active or inactive are those of the source. The calls are words filed in the database; no cut-off is given here.
# How the values were obtained:
# A549 [1] = assay: Cytotoxicity against human A549 cells expressing NQO1 after 2 hrs by MTT assay; format: functional, cell-based; conditions: A549, 2 h
# In short: (§1)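 MTT assay: cells in RPMI 1640 + 10% FBS seeded at 10,000 cells/mL, attached 16 h, exposed to compound in triplicate for 2 h, washed out, then grown 72 h at 37 °C, 5% CO2; MTT 4 h, formazan in DMSO, A560. Dicoumarol cotreatment 25 µmol·L-1 for 2 h. IC50 from semilog plots of percent control.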
# [2] = biological target: T1, NAD(P)H dehydrogenase [quinone] 1 (Homo sapiens, UniProt P15559); assay: Drug metabolism assessed as recombinant human NQO1-mediated NADPH oxidation to NADP+ per micromol of protein preincubated for 3 mins followed by NADPH addition measured at 2 s intervals for 5 mins by enzyme labelling instrument-based assay; format: ADME
# T1 sequence (P15559 whole entry): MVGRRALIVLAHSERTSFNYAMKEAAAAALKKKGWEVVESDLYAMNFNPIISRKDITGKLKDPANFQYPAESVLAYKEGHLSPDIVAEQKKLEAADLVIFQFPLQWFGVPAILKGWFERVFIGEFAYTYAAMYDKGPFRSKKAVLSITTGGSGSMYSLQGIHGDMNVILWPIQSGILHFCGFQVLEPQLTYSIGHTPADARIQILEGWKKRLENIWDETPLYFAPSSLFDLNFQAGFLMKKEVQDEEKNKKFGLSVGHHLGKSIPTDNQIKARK
# In short: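 NADPH recycling assay: quinones 0.1–50 µmol·L-1 with recombinant human NQO1 1.4 µg/mL in 50 mmol·L-1 potassium phosphate pH 7.4, 3 min preincubation, reaction started with NADPH 400 µmol·L-1; A340 every 2 s for 5 min at 22–25 °C. Slopes from linear 20 s–1 min, compared with no-compound reactions; at least triplicate.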
# [3] = Solubility of compound in diluted hydrochloric acid buffer solution at pH 3 at 25 deg C for 8 hrs; format: physicochemical
# In short: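 Compounds shaken in diluted hydrochloric acid buffer at pH 3, 25 °C for 8 h.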
# A549 [4] = assay: Antitumor activity against human A549 cells xenografted in athymic nude mouse assessed as tumor volume at 30 mg/kg, iv administered every other day over 21 days (reference value: 1085.8 +/- 298.3 mm'3); format: functional
# In short: (§2)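 Athymic nude mice (7–8 weeks) given 5 × 10^6 log-phase A549 cells in the flank; randomized at mean tumor ~100 mm3 (5 mice/group) to vehicle, 15 or 30 mg/kg test agent in dilute HCl buffer pH 3, or positive control in saline; tail-vein injection every other day for three weeks. Caliper volume = a × b²/2, measured daily; wet tumor weight after euthanasia. TGI from weight; T/C = RTV(treated)/RTV(control) × 100, RTV = VT/V0.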
# A549 [5] = assay: Antitumor activity against human A549 cells xenografted in athymic nude mouse assessed as tumor growth inhibition at 30 mg/kg, iv administered every other day over 21 days relative to vehicle control; format: functional; conditions: 504 h, read-out: TGI; in short: as §2
# [6] = Lipophilicity, log D of compound at pH 7.4; format: physicochemical; conditions: buffer
# In short: (§3)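 Neutral aqueous solubility and log D at pH 7.4 by Avdeef–Bucher potentiometric titration on a Gemini Profiler.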
# NCI-H596 = assay: Cytotoxicity against NQO1-deficient human NCI-H596 cells after 2 hrs by MTT assay; format: cell-based; conditions: NCI-H596, 2 h; in short: as §1
# Mus musculus [7] = assay: Hepatotoxicity in athymic nude mouse at 15 to 30 mg/kg, iv administered every other day over 21 days relative to vehicle control; format: toxicity, organism-based; conditions: in vivo, 504 h
# In short: (§4)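 A549 xenograft nude mice, 5/group, dosed 15 or 30 mg/kg by tail vein every other day for three weeks in dilute HCl buffer pH 3; vehicle group as reference. Body weight tracked over treatment; liver examined for toxic signs.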
# [8] = Intrinsic aqueous solubility of compound by Avdeef-Bucher potentiometric titration assay; format: physicochemical; conditions: aqueous solution; read-out: Intrinsic_solubility; in short: as §3
# A549 [9] = assay: Antitumor activity against human A549 cells xenografted in athymic nude mouse assessed as tumor growth inhibition at 15 mg/kg, iv administered every other day over 21 days relative to vehicle control; format: functional, organism-based; in short: as §2
# [10] = Selectivity ratio of IC50 for NQO1-deficient human NCI-H596 cells to IC50 for human A549 cells expressing NQO1; format: cell-based
# In short: (§5)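 IC50 ratios from the 2 h-exposure/72 h MTT assay: A549 IC50 with 25 µmol·L-1 dicoumarol cotreatment divided by IC50 without; or H596 IC50 divided by A549 IC50.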
# A549 [11] = assay: Antitumor activity against human A549 cells xenografted in athymic nude mouse assessed as tumor proliferation rate at 30 mg/kg, iv administered every other day over 21 days relative to vehicle-treated control; format: functional; in short: as §2
# Mus musculus [12] = assay: Toxicity in athymic nude mouse assessed as body weight loss at 15 to 30 mg/kg, iv administered every other day over 21 days relative to vehicle control; format: organism-based; conditions: in vivo, 504 h; in short: as §4
# A549 [13] = assay: Ratio of IC50 for human A549 cells expressing NQO1 in presence of NQO1 inhibitor dicoumarol to IC50 for human A549 cells expressing NQO1 in absence of NQO1 inhibitor dicoumarol; format: functional; in short: as §5
# [14] = biological target: T1, NAD(P)H dehydrogenase [quinone] 1; assay: Binding affinity to recombinant human NQO1 assessed as induction of ROS generation by measuring reduction of cytochrome C per min per mg of NQO1 by spectrophotometric analysis in presence of NQO1 inhibitor dicoumarol
# In short: (§6)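 Superoxide via cytochrome c reduction at 550 nm: 30 µmol·L-1 cytochrome c, 0.2 mmol·L-1 NADPH, recombinant human NQO1 0.1–3.0 µg/mL, quinone 25 µmol·L-1 in 25 mmol·L-1 Tris-HCl pH 7.4 with 0.7 mg/mL BSA and 0.1% Tween-20; dicoumarol 25 µmol·L-1 where stated. Initial rates from linear 0–30 s; at least triplicate.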
# [15] = Cytotoxicity against human L02 cells after 2 hrs by MTT assay; format: cell-based; conditions: L02, 2 h; in short: as §1
# A549 [16] = assay: Cytotoxicity against human A549 cells expressing NQO1 after 2 hrs in presence of dicoumarol by MTT assay; format: functional, cell-based; conditions: A549, 2 h; in short: as §1
# [17] = biological target: T1, NAD(P)H dehydrogenase [quinone] 1; assay: Binding affinity to recombinant human NQO1 assessed as induction of ROS generation by measuring reduction of cytochrome C per min per mg of NQO1 by spectrophotometric analysis; in short: as §6
SMILES,Drug metabolism [2],solubility at 8 h [3],logD [6],IC50 (A549 [1]),other results
CN(C)Cc1nc2c(o1)-c1ccccc1C(=O)C2=O,939 µmol/min,> 100 µg/mL,–,8.7 µM,–
COc1cccc(NCc2nc3c(o2)-c2ccccc2C(=O)C3=O)c1,955 µmol/min,> 100 µg/mL,–,15 µM,–
CCc1nc2c(o1)-c1ccccc1C(=O)C2=O,955 µmol/min,–,–,7.6 µM,–
Cc1nc2c(o1)-c1ccccc1C(=O)C2=O,1202 µmol/min,–,–,20 µM,–
COc1ccc(NCc2nc3c(o2)-c2ccccc2C(=O)C3=O)cc1,1063 µmol/min,> 100 µg/mL,–,13 µM,–
Cc1ccc(NCc2nc3c(o2)-c2ccccc2C(=O)C3=O)cc1,968 µmol/min,> 100 µg/mL,–,12 µM,–
O=C1C(=O)c2nc(CNc3ccc(Cl)cc3)oc2-c2ccccc21,1522 µmol/min,< 100 µg/mL,2.65,19 µM,solubility [8]: 38 µg/mL
O=C1C(=O)c2nc(CNc3cccc(F)c3)oc2-c2ccccc21,1391 µmol/min,< 100 µg/mL,3.18,5.2 µM,solubility [8]: 44 µg/mL
CC1(C)CCC2=C(O1)c1ccccc1C(=O)C2=O [LAPACHONE],1210 µmol/min,< 100 µg/mL,2.85,3.7 µM,inhibition in vivo at 30 mg/kg (A549 [5]): 70.1%; T/C (A549 [11]): 29.5%; Activity [17]: Active

# The next lines start with results.
Drug metabolism [2],solubility at 8 h [3],logD [6],SMILES,IC50 (A549 [1]),other results
990 µmol/min,> 100 µg/mL,–,COc1ccccc1NCc1nc2c(o1)-c1ccccc1C(=O)C2=O,11 µM,–
1360 µmol/min,> 500 µg/mL,1.88,O=C1C(=O)c2nc(CN3CCN(Cc4ccccc4)CC3)oc2-c2ccccc21,4.6 µM,Activity (A549 [4]): 440.8 mm3; inhibition in vivo at 30 mg/kg (A549 [5]): 55.6%; IC50 (NCI-H596): 57 µM; Activity (Mus musculus [7]): Non-toxic; solubility [8]: 125 µg/mL; TGI (A549 [9]): Active; Ratio IC50 [10]: > 12; T/C (A549 [11]): 41.4%; Activity (Mus musculus [12]): Non-toxic; Ratio IC50 (A549 [13]): >7; Activity [14]: Not Active; IC50 [15]: 70 µM; IC50 (A549 [16]): 64 µM; Activity [17]: Active
686 µmol/min,> 100 µg/mL,–,O=C1C(=O)c2nc(CN3CCOCC3)oc2-c2ccccc21,6.9 µM,–
1139 µmol/min,> 100 µg/mL,–,O=C1C(=O)c2nc(CN3CCN(c4ccccc4)CC3)oc2-c2ccccc21,7.6 µM,–
